# Test results published in ChEMBL document CHEMBL5724801, “EUbOPEN Chemogenomics Library - Multiplex” (2024).
# Several values for one entry are separate records, joined by “and”; a condition that tells them apart may be missing. Equal entries are not always repeated.
# What was measured:
# HEK-293T = assay: Multiplex assay against HEK293T; type: toxicity, cell-based; conditions: human
# Procedure, shortened: (§1)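 At seeding, live cells were stained with Hoechst33342, BioTracker Green Microtubule Cytoskeleton Dye, MitoTracker Red and Annexin V Alexa Fluor 680. After compound addition they were imaged on a CQ1 microscope at 37°C and 5% CO2, and CellPathfinder machine-learning gating sorted them into Hoechst high-intensity objects or normal cells, with normal cells further split into healthy, pyknosed or fragmented nuclei and pyknosed cells into mitotic or apoptotic. Tubulin, mitochondrial-mass and membrane-permeability phenotypes are given as per cents of cells with healthy nuclei.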
# Fibroblast = assay: Multiplex assay against human fibroblast; type: toxicity, cell-based; procedure, shortened: as §1
# [1] = 24 h, 10 µM, compound concentration 10 uM
# [2] = 48 h, 1 µM, compound concentration 1 uM
# [3] = 48 h, 10 µM, compound concentration 10 uM
# [4] = 12 h, 1 µM, compound concentration 1 uM
# [5] = 12 h, 10 µM, compound concentration 10 uM
# [6] = 24 h, 1 µM, compound concentration 1 uM
structure (smiles),measurement,setting,value
N[C@](CC1c2ccccc2Oc2ccccc21)(C(=O)O)[C@H]1C[C@@H]1C(=O)O,Population Apoptotic (%),HEK-293T; [1],29% and 40%
same,Population Fragmented Nuclei (%),HEK-293T; [1],10% and 6%
same,Population Healthy Nuclei (%),HEK-293T; [1],79% and 82%
same,Population Hoechst High Intensity Objects (%),HEK-293T; [1],5%
same,Population Membrane Permeable-Phenotype (%),HEK-293T; [1],0%
same,Population Mitochondria Different-Phenotype (%),HEK-293T; [1],30% and 41%
same,Population Mitotic Cells (%),HEK-293T; [1],70% and 59%
same,Population Normal (%),HEK-293T; [1],94%
same,Population Pyknosed Nuclei (%),HEK-293T; [1],10% and 11%
same,Population Tubulin-Different-Phenotype (%),HEK-293T; [1],17% and 16%
same,Total Cell Count,HEK-293T; [1],510 and 471
same,Population Apoptotic (%),HEK-293T; [2],12% and 17%
same,Population Fragmented Nuclei (%),HEK-293T; [2],11% and 12%
same,Population Healthy Nuclei (%),HEK-293T; [2],80% and 81%
same,Population Hoechst High Intensity Objects (%),HEK-293T; [2],2% and 1%
same,Population Membrane Permeable-Phenotype (%),HEK-293T; [2],2% and 0%
same,Population Mitochondria Different-Phenotype (%),HEK-293T; [2],15% and 17%
same,Population Mitotic Cells (%),HEK-293T; [2],87% and 82%
same,Population Normal (%),HEK-293T; [2],97% and 98%
same,Population Pyknosed Nuclei (%),HEK-293T; [2],7% and 6%
same,Population Tubulin-Different-Phenotype (%),HEK-293T; [2],13% and 10%
same,Total Cell Count,HEK-293T; [2],1040 and 654
same,Population Apoptotic (%),HEK-293T; [3],28% and 42%
same,Population Fragmented Nuclei (%),HEK-293T; [3],13%
same,Population Healthy Nuclei (%),HEK-293T; [3],78% and 80%
same,Population Hoechst High Intensity Objects (%),HEK-293T; [3],2% and 4%
same,Population Membrane Permeable-Phenotype (%),HEK-293T; [3],0%
same,Population Mitochondria Different-Phenotype (%),HEK-293T; [3],17% and 25%
same,Population Mitotic Cells (%),HEK-293T; [3],71% and 57%
same,Population Normal (%),HEK-293T; [3],97% and 95%
same,Population Pyknosed Nuclei (%),HEK-293T; [3],8% and 6%
same,Population Tubulin-Different-Phenotype (%),HEK-293T; [3],8% and 12%
same,Total Cell Count,HEK-293T; [3],789 and 687
same,Population Apoptotic (%),Fibroblast; [4],44% and 58%
same,Population Fragmented Nuclei (%),Fibroblast; [4],12% and 18%
same,Population Healthy Nuclei (%),Fibroblast; [4],73% and 59%
same,Population Hoechst High Intensity Objects (%),Fibroblast; [4],4% and 1%
same,Population Membrane Permeable-Phenotype (%),Fibroblast; [4],0% and 7%
same,Population Mitochondria Different-Phenotype (%),Fibroblast; [4],1%
same,Population Mitotic Cells (%),Fibroblast; [4],56% and 41%
same,Population Normal (%),Fibroblast; [4],95% and 98%
same,Population Pyknosed Nuclei (%),Fibroblast; [4],13% and 21%
same,Population Tubulin-Different-Phenotype (%),Fibroblast; [4],27% and 37%
same,Total Cell Count,Fibroblast; [4],189 and 113
same,Population Apoptotic (%),Fibroblast; [5],50% and 26%
same,Population Fragmented Nuclei (%),Fibroblast; [5],13% and 20%
same,Population Healthy Nuclei (%),Fibroblast; [5],66% and 59%
same,Population Hoechst High Intensity Objects (%),Fibroblast; [5],1% and 7%
same,Population Membrane Permeable-Phenotype (%),Fibroblast; [5],2% and 0%
same,Population Mitochondria Different-Phenotype (%),Fibroblast; [5],2% and 7%
same,Population Mitotic Cells (%),Fibroblast; [5],50% and 73%
same,Population Normal (%),Fibroblast; [5],98% and 92%
same,Population Pyknosed Nuclei (%),Fibroblast; [5],20%
same,Population Tubulin-Different-Phenotype (%),Fibroblast; [5],22% and 33%
same,Total Cell Count,Fibroblast; [5],203 and 119
same,Population Apoptotic (%),Fibroblast; [6],68% and 33%
same,Population Fragmented Nuclei (%),Fibroblast; [6],12% and 27%
same,Population Healthy Nuclei (%),Fibroblast; [6],73% and 49%
same,Population Hoechst High Intensity Objects (%),Fibroblast; [6],2% and 4%
same,Population Membrane Permeable-Phenotype (%),Fibroblast; [6],2% and 6%
same,Population Mitochondria Different-Phenotype (%),Fibroblast; [6],2% and 1%
same,Population Mitotic Cells (%),Fibroblast; [6],32% and 66%
same,Population Normal (%),Fibroblast; [6],97% and 95%
same,Population Pyknosed Nuclei (%),Fibroblast; [6],13% and 22%
same,Population Tubulin-Different-Phenotype (%),Fibroblast; [6],25% and 44%
same,Total Cell Count,Fibroblast; [6],183 and 123
same,Population Apoptotic (%),Fibroblast; [1],57% and 35%
same,Population Fragmented Nuclei (%),Fibroblast; [1],10% and 18%
same,Population Healthy Nuclei (%),Fibroblast; [1],68% and 66%
same,Population Hoechst High Intensity Objects (%),Fibroblast; [1],1% and 2%
same,Population Membrane Permeable-Phenotype (%),Fibroblast; [1],1%
same,Population Mitochondria Different-Phenotype (%),Fibroblast; [1],3% and 4%
same,Population Mitotic Cells (%),Fibroblast; [1],42% and 64%
same,Population Normal (%),Fibroblast; [1],98% and 97%
same,Population Pyknosed Nuclei (%),Fibroblast; [1],20% and 15%
same,Population Tubulin-Different-Phenotype (%),Fibroblast; [1],30% and 34%
same,Total Cell Count,Fibroblast; [1],193 and 113
same,Population Apoptotic (%),Fibroblast; [2],62% and 23%
same,Population Fragmented Nuclei (%),Fibroblast; [2],17% and 36%
same,Population Healthy Nuclei (%),Fibroblast; [2],68% and 48%
same,Population Hoechst High Intensity Objects (%),Fibroblast; [2],2% and 8%
same,Population Membrane Permeable-Phenotype (%),Fibroblast; [2],0% and 9%
same,Population Mitochondria Different-Phenotype (%),Fibroblast; [2],2% and 5%
same,Population Mitotic Cells (%),Fibroblast; [2],37% and 76%
same,Population Normal (%),Fibroblast; [2],97% and 91%
same,Population Pyknosed Nuclei (%),Fibroblast; [2],14%
same,Population Tubulin-Different-Phenotype (%),Fibroblast; [2],26% and 65%
same,Total Cell Count,Fibroblast; [2],189 and 125
same,Population Apoptotic (%),Fibroblast; [3],45% and 27%
same,Population Fragmented Nuclei (%),Fibroblast; [3],14% and 27%
same,Population Healthy Nuclei (%),Fibroblast; [3],68% and 63%
same,Population Hoechst High Intensity Objects (%),Fibroblast; [3],5% and 3%
same,Population Membrane Permeable-Phenotype (%),Fibroblast; [3],1% and 2%
same,Population Mitochondria Different-Phenotype (%),Fibroblast; [3],2%
same,Population Mitotic Cells (%),Fibroblast; [3],54% and 72%
same,Population Normal (%),Fibroblast; [3],94% and 96%
same,Population Pyknosed Nuclei (%),Fibroblast; [3],16% and 9%
same,Population Tubulin-Different-Phenotype (%),Fibroblast; [3],32% and 28%
same,Total Cell Count,Fibroblast; [3],198 and 115
